Data set [1] can be described thus: Inhibition of recombinant type N-terminal His6-tagged 2 R67 DHFR expressed in Escherichia coli BL21 using DHF as substrate by spectrophotometry. A digest of the protocol: (§1)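 His-tagged R67 DHFR purified from E. coli by Ni affinity with an imidazole gradient. Activity followed as NADPH plus DHF depletion at 340 nm (Δε 12800 M⁻¹cm⁻¹) in 400 mM HEPES pH 7.0 with 10% final DMSO. Reactions started with 250 nM enzyme; initial rates (<10% conversion). Ki via Cheng–Prusoff with KM(NADPH) 1.6 μM, assuming competitive inhibition.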

A short description of data set [2]: Competitive inhibition of recombinant R67 DHFR expressed in Escherichia coli BL21 using DHF as substrate by Dixon plot analysis in the presence of 5 to 80 uM NADPH. The gist of the method:
(§2)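 Dixon method in 50 mM potassium phosphate pH 7.0, 10% DMSO. NADPH series: DHF fixed at 50 μM, NADPH at 5 or 80 μM, inhibitor over a range spanning Ki. DHF series: NADPH fixed at 50 μM. Reciprocal rates plotted against inhibitor concentration; Ki taken from the slope intersection; triplicates, mean ± SD.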

The target of data set [3] is T1, Dihydrofolate reductase (Homo sapiens) (UniProt P00374).
T1 sequence (whole entry): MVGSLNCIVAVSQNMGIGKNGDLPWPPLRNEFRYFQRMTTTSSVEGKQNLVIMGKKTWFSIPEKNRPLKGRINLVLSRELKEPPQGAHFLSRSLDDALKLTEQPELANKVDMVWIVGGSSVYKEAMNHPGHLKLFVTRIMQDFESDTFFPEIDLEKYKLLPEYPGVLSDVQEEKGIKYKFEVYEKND
Kind of data set: Inhibition of human chromosomal DHFR expressed in Escherichia coli BL21 using DHF as substrate assessed as remaining activity at 400 uM by spectrophotometry relative to control.

Data set [4] can be described thus: Competitive inhibition of recombinant R67 DHFR expressed in Escherichia coli BL21 using 25 to 164 uM DHF as substrate by Dixon plot analysis in the presence of 50 uM of NADPH. A digest of the protocol: as §2
Data set [5] can be described thus: Cytotoxicity against mouse 3T6 cells assessed as cell death at 200 uM after 72 hrs by MTT assay. It counts as cell-based. A digest of the protocol:
(§3)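 Mouse 3T6 embryonic fibroblasts in DMEM + 10% heat-inactivated FBS, 37 °C, 5% CO2, seeded at 5×10³ cells/well. Eight dilutions 0.05–200 μM from DMSO, medium with compound renewed at 24 h, 48 h further incubation. MTT 3 h, read at 540 nm with 690 nm reference. Triplicates; % inhibition versus blank-corrected solvent controls; IC50 from the plot.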

The test system of another data set is Escherichia coli. The data set can be described thus: Antibacterial activity against Escherichia coli […] expressing […] up to 1 mM in presence of 50 ug/mL Trimethoprim. It counts as functional, organism-based. A digest of the protocol: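 E. coli XL1-Blue expressing R67 DHFR grown in M9 minimal medium with 50 μg/mL TMP to block chromosomal DHFR; growth inhibition tested up to 1 mM (maximal concentration).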

The target of data set [6] is T1, Dihydrofolate reductase (Homo sapiens). The data set can be described thus: Inhibition of human chromosomal DHFR expressed in Escherichia coli BL21 using DHF as substrate assessed as remaining activity at 2.5 mM by spectrophotometry relative to control. A digest of the protocol:
(§4)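 Human chromosomal DHFR overexpressed in E. coli BL21(DE3). Spectrophotometric assay at 340 nm following NADPH/DHF depletion in 50 mM potassium phosphate pH 8.0, 10% final DMSO, initial rates. Each compound was tested at its highest concentration allowed by solubility and absorbance; activity reported relative to the uninhibited control.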

Data set [7] is described as follows: Inhibition of Escherichia coli R67 DHFR. The gist of the method:
as §1

Data set [8] has as its target T1, Dihydrofolate reductase (Homo sapiens). Kind of data set: Inhibition of human chromosomal DHFR expressed in Escherichia coli BL21 using DHF as substrate assessed as remaining activity at 10 mM by spectrophotometry relative to control. A digest of the protocol:
as §4

Data set [9] has the same target. Kind of data set: Inhibition of human chromosomal DHFR expressed in Escherichia coli BL21 using DHF as substrate assessed as remaining activity at 5 mM by spectrophotometry relative to control. The gist of the method:
as §4

Data set [10] shares this target. Kind of data set: Inhibition of human chromosomal DHFR expressed in Escherichia coli BL21 using DHF as substrate assessed as remaining activity at 30 mM by spectrophotometry relative to control. A digest of the protocol: as §4
Data set [11] in a line: Cytotoxicity against mouse 3T6 cells after 72 hrs by MTT assay. Type of data set: cell-based. A digest of the protocol:
as §3

Data set [12] has as its target T1, Dihydrofolate reductase (Homo sapiens). The data set can be described thus: Inhibition of human chromosomal DHFR expressed in Escherichia coli BL21 using DHF as substrate assessed as remaining activity at 300 uM by spectrophotometry relative to control.
Data set [13] shares this target. The data set can be described thus: Inhibition of human chromosomal DHFR expressed in Escherichia coli BL21 using DHF as substrate assessed as remaining activity at 1 mM by spectrophotometry relative to control. The gist of the method: as §4

Each structure is given as a SMILES string. The source made the active and inactive calls. The rule behind the calls is not given here.

In the case of `O=C(O)c1ccc2[nH]c(-c3ccc(OCCCCCOc4ccc(-c5nc6cc(C(=O)O)ccc6[nH]5)cc4)cc3)nc2c1`, the IC50 in [1] was determined as 64 µM. Besides, the Ki was found to be 2 µM in [1], 4.2 µM in [2] and 9.7 µM in [4]. Further, the figures for the Activity in data set [3] and in data set [5] were 95% and 40%, respectively. For the same compound, in the data set on Escherichia coli, the result was inactive.

On to `Nc1ccc2cc(C(=O)O)ccc2c1`, for which, in data set [1], the half-maximal inhibitory concentration (IC50) was 1700 µM and the Ki was found to be 51 µM. For the same compound, the Activity in data set [6] was 14%.

The compound `Nc1c(/N=N/c2ccc(-c3ccc(/N=N/c4cc(S(=O)(=O)O)c5ccccc5c4N)cc3)cc2)cc(S(=O)(=O)O)c2ccccc12` [CONGO RED] yielded a Ki in data set [7] of 2 µM.

As for `O=C(O)c1ccc2[nH]cnc2c1`, in [1], the IC50 worked out at 2600 µM and the Ki was 80 µM. In addition, the Activity in [8] was determined as 75%.

With `O=C(O)c1cc2nccnc2s1`, in data set [1], the IC50 was 2000 µM and the Ki came to 61 µM. Further, the Activity in [9] came to 37%.

With `COc1ccc2cc(C(=O)O)ccc2c1`, the inhibition entry in data set [1] was “inactive”.

In the case of `O=C(O)c1ccc2[nH]nnc2c1`, in data set [1], the IC50 was 8400 µM and the inhibition constant Ki was 260 µM. Moreover, the Activity in data set [10] is 69%.

`Nc1cc2ccccc2cc1C(=O)O`: the inhibition entry in data set [1] was “inactive”.

Take `Cc1nc2cc(C(=O)O)ccc2[nH]1`: in data set [1], the inhibition entry was “inactive”.

For the compound `c1ccc2[nH]c(-c3ccc(OCCCCCOc4ccc(-c5nc6ccccc6[nH]5)cc4)cc3)nc2c1`, the IC50 in data set [1] is no less than 300 µM; in [11], 0.98 µM. Further, the Activity in data set [12] turned out to be 110%.

`O=C(O)c1ccc2c(c1)OCO2`: the inhibition result in [1] is “inactive”.

On to `CC(C)n1nnc2cc(C(=O)O)ccc21`, for which, in [1], the inhibition entry is “inactive”.

As to `Oc1nncc2ccccc12` [PHTHALAZINONE], in [1], the IC50 came out at 17000 µM and the inhibition constant Ki came out at 530 µM. Moreover, the Activity in data set [10] came to 97%.

On to `O=C(O)c1ccc2cc(O)ccc2c1`, for which, in [1], the 50% inhibitory concentration (IC50) was found to be 6100 µM and the inhibition constant (Ki) came out at 190 µM. The Activity in [8] is 13%.

Regarding `O=C(O)c1ccc2[nH]c(-c3ccc(OCC(O)COc4ccc(-c5nc6cc(C(=O)O)ccc6[nH]5)cc4)cc3)nc2c1`, in data set [1], the IC50 was determined as 130 µM and the Ki amounted to 4 µM. The Activity in data set [5] came to 40%. Also, in data set [13], the Activity was determined as 95%. Also, the outcome with Escherichia coli was inactive.

As for `COc1cc2c(OC)cccc2cc1C(=O)O`, in data set [1], the half-inhibitory concentration (IC50) turned out to be 1800 µM and the inhibitory constant (Ki) turned out to be 55 µM. Besides, in data set [9], the Activity amounted to 14%.

As for `c1ccc2[nH]cnc2c1`, the inhibition result in [1] was “inactive”.

In data set [7], `CO[C@@H]1[C@@H](OC(N)=O)[C@@H](O)[C@H](Oc2ccc3c(O)c(NC(=O)c4ccc(O)c(CC=C(C)C)c4)c(=O)oc3c2C)OC1(C)C` [NOVOBIOCIN] showed an inhibition constant Ki of 70 µM.

Turning to `O=C(O)c1ccc(OCCCCCOc2ccc(C(=O)O)cc2)cc1`, the half-inhibitory concentration (IC50) in [1] was no less than 1000 µM; in [11], 34 µM. The Activity in data set [13] was found to be 100%.

Source of the values: ChEMBL document CHEMBL2040719, “Fragment-based design of symmetrical bis-benzimidazoles as selective inhibitors of the trimethoprim-resistant, type II R67 dihydrofolate reductase” (J Med Chem, 2012).
